Test results as given in ChEMBL document CHEMBL5712095, “The UVSSA complex alleviates MYC-driven transcription stress” (J Cell Biol, 2021).
The source made the active and inactive calls. The calls are words filed in the database; no cut-off is given here.

Tests used:
Type in all cases: cell-based
MCF10 [1] = assay: Inhibition of DNA replicative polymerase in human MCF10A cells with UVSSA knockdown assessed as increase in MYC ON/MYC OFF survival ratio at 50 ng/ml administered every 48 to 72 hrs over 26 days by FBCS assay; details: time 26.0 day
Summary of the method: (§1)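 FBCS: 250,000 shUVSSA-4 or shCONTROL MCF10A-MYC-ER cells coplated with 250,000 shRNA-free cells. Given 1 µg/ml doxycycline, 200 nM 4OHT or ethanol vehicle, and aphidicolin (top dose 50 ng/ml) or vehicle every 48–72 h for 26 d. Fluorescent fraction measured by flow cytometry at each passage; MYC ON/MYC OFF ratio calculated; n = 3.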

MCF10 [2] = assay: Inhibition of DNA replicative polymerase in human MCF10A cells with UVSSA knockdown assessed as transiently alleviation of synthetic sickness phenotype at 50 ng/ml administered every 48 to 72 hrs over 26 days by FBCS assay; details: time 26.0 day; summary of the method: as §1
[3] = molecular target: Ubiquitin carboxyl-terminal hydrolase 7 (Homo sapiens) (UniProt Q93009); assay: Inhibition of USP7 in human MCF10A-MYC-ER cells assessed as increase in sensitization of MYC expressing cells up to 4 uM by MTT assay relative to control; details: MCF10
[4] = molecular target: Ubiquitin carboxyl-terminal hydrolase 7 (Homo sapiens) (UniProt Q93009); assay: Inhibition of USP7 in human MCF10A-MYC-ER cells assessed as increase in sensitization of MYC expressing cells up to 4 uM by Clonogenic assays relative to control; details: MCF10
Summary of the method: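 Clonogenic assay: MCF10A-MYC-ER cells plated at 500 per 100-mm dish with 200 nM 4OHT or vehicle. Next day, P5091 at 0–4 µM for 24 h, then medium with 4OHT or vehicle for 10 d at 37°C. Colonies methanol-fixed, crystal violet-stained and counted; percentage survival from colony number; unpaired t test, n = 4.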

MCF10 [5] = assay: Inhibition of RNA polymerase 2 in human MCF10A cells with UVSSA knockdown assessed as increase in MYC ON/MYC OFF survival ratio at 100 ng/ml administered every 48 to 72 hrs over 14 days by FBCS assay; details: time 14.0 day
[6] = Toxicity in human MCF10A cells with UVSSA knockdown assessed as increase in MYC ON/MYC OFF survival ratio at 100 ng/ml administered every 48 to 72 hrs over 14 days by FBCS assay; details: mcf10, 336 h, time 14 day
MCF10 [7] = assay: Inhibition of RNA polymerase 2 in human MCF10A cells with UVSSA knockdown assessed as transiently alleviation of synthetic sickness phenotype at 100 ng/ml administered every 48 to 72 hrs over 14 days by FBCS assay; details: time 14.0 day
DNA = assay: Induction of DNA double strand breaks in human MCF10A cells assessed as significant accumulation of P-CHK1(S345) or P-RPA (S4/S8) by Western blot analysis; details: MCF10
Summary of the method: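 Immunoblot of whole-cell lysates (RIPA buffer with protease/phosphatase inhibitors, sonicated, cleared at 4°C) from MCF10A-MYC-ER shRNA lines given 200 nM 4OHT or vehicle plus 1 µg/ml doxycycline every 3 d and harvested at day 9. β-Actin is the loading control and NCS-treated cells the DSB positive control. Signal detected by ECL on film.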

Ubiquitin carboxyl-terminal hydrolase 7 (Homo sapiens), sequence (Q93009 whole entry, looked up): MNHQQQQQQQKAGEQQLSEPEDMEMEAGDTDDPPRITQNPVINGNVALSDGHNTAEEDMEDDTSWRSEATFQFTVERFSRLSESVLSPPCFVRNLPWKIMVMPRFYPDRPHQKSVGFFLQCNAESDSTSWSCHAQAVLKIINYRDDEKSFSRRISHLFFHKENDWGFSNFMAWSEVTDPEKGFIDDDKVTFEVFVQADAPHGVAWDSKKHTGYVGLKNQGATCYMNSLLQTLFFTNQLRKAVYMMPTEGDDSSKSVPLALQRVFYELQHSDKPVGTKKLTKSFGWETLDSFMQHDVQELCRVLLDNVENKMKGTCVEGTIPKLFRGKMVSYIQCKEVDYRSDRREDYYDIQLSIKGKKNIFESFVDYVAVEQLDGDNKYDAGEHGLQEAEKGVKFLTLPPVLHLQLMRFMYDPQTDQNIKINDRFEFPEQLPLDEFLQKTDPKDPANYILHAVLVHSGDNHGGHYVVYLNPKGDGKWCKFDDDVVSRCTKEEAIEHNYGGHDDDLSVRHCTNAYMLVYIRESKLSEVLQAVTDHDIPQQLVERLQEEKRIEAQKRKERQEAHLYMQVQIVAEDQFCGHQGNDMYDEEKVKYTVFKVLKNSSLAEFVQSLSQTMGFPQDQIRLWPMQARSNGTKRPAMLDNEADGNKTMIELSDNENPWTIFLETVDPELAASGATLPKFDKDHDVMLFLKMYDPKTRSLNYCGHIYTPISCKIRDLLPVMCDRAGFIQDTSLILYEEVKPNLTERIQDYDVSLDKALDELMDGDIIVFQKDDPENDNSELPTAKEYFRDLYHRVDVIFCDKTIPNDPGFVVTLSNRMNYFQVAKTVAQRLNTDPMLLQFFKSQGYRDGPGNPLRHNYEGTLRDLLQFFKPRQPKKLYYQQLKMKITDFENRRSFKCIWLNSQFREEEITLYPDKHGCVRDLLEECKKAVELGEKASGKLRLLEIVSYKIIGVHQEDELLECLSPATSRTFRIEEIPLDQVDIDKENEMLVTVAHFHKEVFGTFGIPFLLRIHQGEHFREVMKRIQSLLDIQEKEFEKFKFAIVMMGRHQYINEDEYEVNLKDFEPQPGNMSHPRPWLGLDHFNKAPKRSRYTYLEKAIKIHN

C[C@@]1(CO)[C@H](O)CC[C@@]2(C)[C@H]1CC[C@H]1C[C@@H]3C[C@@]12CC[C@]3(O)CO
inhibition (MCF10 [1]): inactive
inhibition (MCF10 [2]): inactive

CC(=O)c1cc([N+](=O)[O-])c(Sc2cccc(Cl)c2Cl)s1
fold change (FC) [3]: 3
inhibition [4]: Active

CC[C@H](C)[C@@H]1NC(=O)CNC(=O)[C@@H]2Cc3c([nH]c4cc(O)ccc34)[S@+]([O-])C[C@H](NC(=O)CNC1=O)C(=O)N[C@@H](CC(N)=O)C(=O)N1C[C@H](O)C[C@H]1C(=O)N[C@@H]([C@@H](C)[C@@H](O)CO)C(=O)N2
inhibition (MCF10 [5]): Active
Activity [6]: Toxic
inhibition (MCF10 [7]): Active

CN[C@H]1[C@@H](O[C@@H]2C3CC#C[C@H]4O[C@@]4(C4COC(=O)O4)C#CC3=C[C@H]2OC(=O)c2c(O)ccc3c(C)cc(OC)cc23)O[C@H](C)[C@H](O)[C@@H]1O (stereo partly drawn)
Activity (DNA): Active
